Reference: ChEMBL document CHEMBL4613263, “Optimization of Tetrahydroindazoles as Inhibitors of Human Dihydroorotate Dehydrogenase and Evaluation of Their Activity and In Vitro Metabolic Stability” (J Med Chem, 2020)
Activity calls are given as the source filed them. The calls are words filed in the database; no cut-off is given here.

What was measured:
[1] = molecular target: T1, Dihydroorotate dehydrogenase (quinone), mitochondrial (Homo sapiens, UniProt Q02127); experiment: Inhibition of DHODH in human ARN8 cells assessed as activation of p53-dependent transcription at 0.05 to 10 uM incubated for 16 hrs in presence of 100 uM […], uridine by CPRG assay; assay type: cell-based
Outline: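 ARN8 cells carrying the RGCΔFos-LacZ p53 reporter seeded at 2×10^4 per well and left 24 h, then treated 16 h (0.1% DMSO final, ±100 µM uridine). Cells washed, lysed and frozen at −20 °C for at least 2 h. β-galactosidase measured with CPRG substrate at pH 7.5, read at 590 nm after 24 h. Result is fold change vs DMSO; mean ± SD of three technical replicates.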

[2] = Antiproliferative activity against human ARN8 cells assessed as reduction in cell viability incubated for 72 hrs by SRB assay; assay type: functional, cell-based; conditions: Homo sapiens, ARN8, 72 h; read-out: IC50
Homo sapiens = organism: Homo sapiens; experiment: Antiproliferative activity against human ARN8 cells assessed as reduction in cell viability at 0.005 to 10 uM incubated for 72 hrs in presence of 100 uM […], uridine by SRB assay; assay type: functional, cell-based
[3] = molecular target: T1, Dihydroorotate dehydrogenase (quinone), mitochondrial; experiment: Inhibition of DHODH in human ARN8 cells assessed as increase in p53 level at 20 nM incubated for 24 hrs in presence of 100 uM […], uridine by Western blot analysis; assay type: cell-based
Outline: (§1)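 ARN8 cells seeded at 15×10^4 per well and left 24 h. Treated 24 h at 20 nM, or with etoposide at 20 µM for 1 h, with 100 µM uridine where indicated. Lysates made in LDS buffer and protein-normalized, then run on 4–15% gels and transferred to PVDF. Phospho-proteins blocked in BSA, others in milk; primary antibodies overnight at 4 °C, ECL detection. Loading judged by stain-free total protein.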

[4] = molecular target: T1, Dihydroorotate dehydrogenase (quinone), mitochondrial; experiment: Inhibition of DHODH in human ARN8 cells assessed as induction of DNA damage by measuring increase in p53 phosphorylation at Ser15 at 20 nM incubated for 24 hrs in presence of 100 uM […], uridine by Western blot analysis; assay type: cell-based; outline: as §1
[5] = molecular target: T1, Dihydroorotate dehydrogenase (quinone), mitochondrial; experiment: Inhibition of DHODH in human ARN8 cells assessed as induction of DNA damage by measuring increase in gammaH2AX level at 20 nM incubated for 24 hrs in presence of 100 uM […], uridine by Western blot analysis; assay type: cell-based; outline: as §1
[6] = molecular target: T1, Dihydroorotate dehydrogenase (quinone), mitochondrial; experiment: Inhibition of DHODH in human ARN8 cells assessed as DNA damage by measuring Chk1 phosphorylation at Ser345 at 20 nM incubated for 24 hrs by Western blot analysis; assay type: cell-based
Outline: (§2)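 ARN8 cells treated 24 h before lysis in LDS buffer and protein normalization. Western blot blocked in 5% BSA/TBS-T, primary antibody overnight at 4 °C, HRP secondary and ECL detection. Loading taken from stain-free total protein.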

[7] = molecular target: T1, Dihydroorotate dehydrogenase (quinone), mitochondrial; experiment: Inhibition of DHODH in human ARN8 cells assessed as DNA damage by measuring Chk2 phosphorylation at Thr68 at 20 nM incubated for 24 hrs by Western blot analysis; assay type: cell-based; outline: as §2
[8] = molecular target: T1, Dihydroorotate dehydrogenase (quinone), mitochondrial; experiment: Inhibition of DHOH in human ARN8 cells assessed as increase in cleaved PARP level at 20 nM incubated for 24 hrs by Western blot analysis; assay type: cell-based
Outline: (§3)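 ARN8 cells treated 24 h at 20 nM, with 20 µM Z-VAD-FMK or vehicle added 4.5 h before harvest. Etoposide arm was 20 µM for 1 h alongside Z-VAD-FMK. Lysates normalized for protein and analysed by western blot for p53, p-Ser15 p53, γ-H2AX, H2AX and cleaved PARP (85 kDa) against stain-free total-protein loading.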

[9] = molecular target: T1, Dihydroorotate dehydrogenase (quinone), mitochondrial; experiment: Inhibition of […] in human ARN8 cells assessed as decrease in Bcl2 protein expression at 20 nM incubated for 24 hrs by Western blot analysis; assay type: cell-based
[10] = Cytotoxicity against human HNDF cells assessed as reduction in cell viability incubated for 72 hrs in presence of 100 uM […], uridine by SRB assay; assay type: cell-based
Outline: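 Normal dermal fibroblasts seeded at 15×10^2 per well and left 24 h, then treated 72 h in medium with 0.1% DMSO final plus 100 µM uridine. Fixed with TCA, stained with 0.4% SRB, dye dissolved in Tris and read at 490 nm. Growth/viability given as % of DMSO control; mean ± SD of three technical replicates.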

[11] = molecular target: T1, Dihydroorotate dehydrogenase (quinone), mitochondrial; experiment: Inhibition of DHODH in human ARN8 cells assessed as induction of DNA damage by measuring increase in p53 phosphorylation at Ser15 at 20 nM incubated for 24 hrs in presence of pan-caspase inhibitor, Z-VAD-FMK by Western blot analysis; assay type: cell-based; outline: as §3

T1 sequence (Q02127 whole entry): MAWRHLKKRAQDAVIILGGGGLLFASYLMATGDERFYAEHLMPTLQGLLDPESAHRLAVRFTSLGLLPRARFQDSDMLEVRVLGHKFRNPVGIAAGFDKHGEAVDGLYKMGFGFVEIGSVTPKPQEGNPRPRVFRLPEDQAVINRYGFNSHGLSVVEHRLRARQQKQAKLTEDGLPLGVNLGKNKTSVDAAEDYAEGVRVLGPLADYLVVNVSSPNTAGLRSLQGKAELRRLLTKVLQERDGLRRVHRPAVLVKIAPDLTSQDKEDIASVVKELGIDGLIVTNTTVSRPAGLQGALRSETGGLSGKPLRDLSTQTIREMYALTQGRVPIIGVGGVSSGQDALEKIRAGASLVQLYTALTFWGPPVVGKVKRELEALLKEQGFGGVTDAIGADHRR

inhibition [1]: inactive
inhibition [3]: inactive
inhibition [8]: Active
inhibition [9]: Active
Structure (SMILES): O=C(N[C@@H]1CCCc2c1cnn2-c1ccccc1F)c1ncn2c1CCCC2
IC50 [2]: 22 nM
Activity (Homo sapiens): inactive
inhibition [4]: inactive
inhibition [5]: inactive
inhibition [6]: inactive
inhibition [7]: inactive
Activity [10]: Toxic
inhibition [11]: Active
